This passage reports Activity and IC50 results from ChEMBL document CHEMBL4699498 (J Med Chem, 2020).

Series [1] concerns PC-3. The experiment in a line: Antiproliferation activity against human PC-3 assessed as cell growth inhibition incubated for 7 days by CCK-8 assay. The series is classed as functional, cell-based. The following applies: time 7.0 day. The procedure, abridged: (§1)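 Cells were sub-cultured at least twice and seeded for 24 h before dosing. Compounds came from 10 mM DMSO stocks, given as 10 points of 3-fold serial dilution starting at 10-20 μM. Incubation was about 7 days (Capan-1 13 days) at 37 °C, 5% CO2. Read-out was CCK-8 absorbance at 450 nm, as % growth versus DMSO wells (duplicate wells). IC50 was fitted by nonlinear regression; three independent experiments.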
A general note: Tetrazolium assays rely on reduction of a dye to a coloured formazan, in cell work by metabolically active cells.

The test system of series [2] is CWR22R. The experiment in a line: Antiproliferation activity against human 22Rv1 assessed as cell growth inhibition incubated for 7 days by CCK-8 assay. The series is classed as functional, cell-based. The following applies: time 7.0 day. Summed up: as §1
A short description of series [3]: Acute toxicity in Balb/c mouse xenografted with SW-620 cells assessed as mean weight loss at 10 mg/kg, po qd administered for 5 days in presence of TMZ measured on day 9 relative to control. The following applies: in vivo, 216 h. Type of series: organism-based. The procedure, abridged:
(§2)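 Male BALB/c nude mice carried SW620 xenografts (6×10^6 cells s.c.), randomized at ~150 mm³ (6 per group). TMZ 50 mg/kg was given orally once daily on days 0-4, 45 min after the partner drug. Partners were 5 or 10 mg/kg intraperitoneally or 10 mg/kg by oral gavage, daily for 5 days. Vehicle was 5% DMSO/20% PEG400/10% Cremophor EL/65% saline. Tumor volume and body weight were recorded 2-3 times weekly.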

A short description of series [4]: Acute toxicity in Balb/c mouse xenografted with SW-620 cells assessed as lethality at 10 mg/kg, po qd administered for 5 days in presence of TMZ. The following applies: in vivo, 120 h, time 5 day. Type of series: organism-based. The procedure, abridged:
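In male BALB/c nude mice (5–6 weeks), s.c. SW620 xenografts (6×10^6 cells, right armpit) were grown to about 150 mm³, then randomised, 6 per group. The agent was given once daily for 5 days, orally or i.p., in 5% DMSO/20% PEG400/10% Cremophor EL/65% saline. TMZ 50 mg/kg was given orally once daily for 5 days from day 0, 45 min after the agent. Body weight was measured 2–3 times weekly.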

The subject of series [5] is MDA-MB-436. Description: Antiproliferative activity against human MDA-MB-436 cells assessed as cell growth inhibition incubated for 7 days by CCK-8 assay. The series is classed as functional, cell-based. The following applies: MDA-MB-436, 168 h. Summed up: as §1
Series [6] has as its system MDA-MB-468. The experiment in a line: Antiproliferation activity against human MDA-MB-468 assessed as cell growth inhibition incubated for 7 days by CCK-8 assay. The note with it: time 7.0 day. Type of series: functional, cell-based. Summed up:
as §1

Series [7] has as its system SW-620. The experiment in a line: Antiproliferation activity against human SW620 assessed as cell growth inhibition incubated for 7 days by CCK-8 assay. The following applies: time 7.0 day. Type of series: functional, cell-based. The procedure, abridged:
as §1

The test system of series [8] is SW-620. Description: Potentiation of TMZ induced antitumor activity against SW-620 cells xenografted in Balb/c mouse assessed as tumor growth suppression at 10 mg/kg, po qd administered for 5 days. The note with it: time 5.0 day. Type of series: functional, organism-based. The procedure, abridged:
as §2

Series [9] deals with LNCaP. Description: Antiproliferation activity against human LNCAP assessed as cell growth inhibition incubated for 7 days by CCK-8 assay. The following applies: time 7.0 day. Type of series: functional, cell-based. Summed up: as §1
Series [10] deals with HCC1937. The experiment in a line: Antiproliferation activity against human HCC1937 assessed as cell growth inhibition incubated for 7 days by CCK-8 assay. The series is classed as functional, cell-based. The following applies: time 7.0 day. The procedure, abridged:
as §1

In series [11] the test system is CAPAN-1. Description: Antiproliferative activity against human CAPAN-1 cells assessed as cell growth inhibition incubated for 13 days by CCK-8 assay. Type of series: functional, cell-based. The following applies: CAPAN-1, 312 h. Summed up: as §1
Series [12] has as its system MDA-MB-231. The experiment in a line: Antiproliferation activity against human MDA-MB-231 assessed as cell growth inhibition incubated for 7 days by CCK-8 assay. The series is classed as functional, cell-based. The note with it: time 7.0 day. The procedure, abridged:
as §1

The subject of series [13] is CAPAN-1. The experiment in a line: Antitumor activity against CAPAN-1 cells xenografted in Balb/c mouse assessed as tumor growth inhibition at 100 mg/kg, po qd administered for 21 days. Type of series: functional, organism-based. The note with it: time 21.0 day. The procedure, abridged:
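Male BALB/c nude mice (5-6 weeks old) carried subcutaneous Capan-1 xenografts (5×10^6 cells, right armpit). At ~150 mm³ they were randomized (6 per group). Dosing was 100 mg/kg by oral gavage daily for 21 days, or 25 mg/kg intraperitoneally 5 times a week for 3 weeks. Vehicle was 5% DMSO/20% PEG400/10% Cremophor EL/65% saline. Tumor volume was (length/2)×width², measured 2-3 times weekly.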

The subject of series [14] is MDA-MB-436. Description: Induction of DNA damage in human MDA-MB-436 cells assessed as increase in gammaH2AX foci formation incubated for 24 hrs by Western blot analysis. The note with it: dose microM 0.1-10, time 24.0 hrs. Type of series: functional, cell-based. The procedure, abridged: (§3)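 MDA-MB-436 (BRCA1-/-) or Capan-1 (BRCA2-/-) cells were treated 24 h at the indicated concentrations. Lysis was in RIPA buffer with protease inhibitors, and 20-30 μg protein was run on SDS-PAGE. Blots were probed for γH2AX, with β-tubulin as the loading control, and detected by ECL.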

The subject of series [15] is CAPAN-1. Description: Induction of DNA damage in human Capan1 cells assessed as increase in gammaH2AX foci formation incubated for 24 hrs by Western blot analysis. Type of series: functional, cell-based. The following applies: dose microM 0.1-10, time 24.0 hrs. The procedure, abridged:
as §3
On the technique in general: A western blot detects proteins with antibodies after separation by electrophoresis.

The nature of series [16]: Acute toxicity in Balb/c mouse xenografted with Capan1 cells assessed as lethality at 100 mg/kg, po qd administered for 5 days in presence of cisplatin. The note with it: in vivo, 120 h, time 5 day. The series is classed as organism-based. The procedure, abridged: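 Male BALB/c nude mice (5–6 weeks) carried s.c. Capan-1 xenografts (5×10^6 cells, right armpit) and were randomised at about 150 mm³, 6 per group. The agent was given once daily on days 0–4, by oral gavage or i.p., in DMSO/PEG400/Cremophor EL/saline vehicle. Cisplatin 6 mg/kg in saline was given i.p. on day 2, 45 min after the agent. Body weight was recorded 2–3 times weekly.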

Series [17] in a line: Acute toxicity in Balb/c mouse xenografted with SW-620 cells assessed as mean weight loss at 50 mg/kg, po qd administered for 5 days measured on day 6 relative to control. Type of series: organism-based. The following applies: in vivo, 144 h, time 6 day.
Series [18] concerns SW-620. The experiment in a line: Antitumor activity against SW-620 cells xenografted in Balb/c mouse assessed as tumor growth suppression at 50 mg/kg, po administered once daily for 5 days. Type of series: functional, organism-based. The note with it: time 5.0 day. Summed up:
as §2

Active and inactive are the calls of the source. No cut-off for these calls is given here.

As to `O=C(c1cc(Cc2n[nH]c(=O)c3ccccc23)ccc1F)N1CCN(C(=O)C2CC2)CC1` [OLAPARIB], the outcome in series [1], in series [2], in series [6], in [7], in series [8] and in series [9] was Active. For the same compound, the result in [10], in series [12], in [13], in [14] and in series [15] was Active. In addition, the Activity is recorded as 15% in [3], “Non-Toxic” in series [4] and “Non-Toxic” in series [16]. In addition, the IC50 (commonly the concentration at which inhibition is half-maximal) in series [5] was found to be 18 nM; in series [11], 27 nM.
Take `Cn1nnc2c(C(N)=O)ncn2c1=O` [TEMOZOLOMIDE]: the Activity in series [17] stood at 9%. For the same compound, in series [18], the result was Active.
